We go through 26 molecules from ChEMBL document CHEMBL1130167, “NMR-based discovery of lead inhibitors that block DNA binding of the human papillomavirus E2 protein” (J Med Chem, 1997).

In experiment [1] the target is Regulatory protein E2 (Human papillomavirus type 31). As to the kind of experiment: Dissociation constant after binding to human papillomavirus E2 DNA-binding domain (DBD) by observing the changes in [15N]-HSQC spectra.
A further experiment deals with Nucleic Acid. As to the kind of experiment: Compound was tested for inhibition activity against HPV-E2 DNA-binding domain (DBD) (human papillomavirus E2) binding to DNA. In kind it is nucleic-acid assay. The procedure, abridged:
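Filter-binding assay: binding reactions at room temperature for 10 min in binding buffer (20 mM Tris-HCl pH 7.5, 100 mM NaCl, 5 mM DTT, 1 mM EDTA, BSA) with 4 nM DNA and 400 nM E2 DBD. Compounds were added from DMSO stocks at various concentrations. Mixtures were filtered through nitrocellulose, washed with buffer lacking BSA and counted by scintillation. IC50 was read from concentration versus percent inhibition plots.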

Bounds are passed on as bounds.

Consider `COc1ccccc1-c1ccc(C(=O)O)cc1`, for which, in experiment [1], the Kd – broadly, the free concentration of one partner at which half of the binding sites on the other are occupied at equilibrium, for simple one-to-one binding – turned out to be 1700 µM.
On the same count and under the same terms, the result for `O=C(O)Cc1cccc(Oc2ccccc2)c1` reads over 10000 µM.
On the same count and under the same terms, under `O=C(O)c1ccc(-c2cc(C(F)(F)F)cc(C(F)(F)F)c2)cc1` stands over 10000 µM; under `CN(C)c1ccc(-c2ccc(C(=O)O)cc2)cc1`, 6800 µM.
The same measure, in the same setting: under `O=C(O)c1ccc(-c2ccc([N+](=O)[O-])c(Cl)c2)cc1` stands over 10000 µM.
Consider `O=C(O)c1ccc(-c2cc(Cl)cc(Cl)c2)cc1`, for which the IC50 (commonly the midpoint of a concentration-inhibition curve) with Nucleic Acid was determined as 150 µM. In experiment [1], this molecule gave a Kd of 60 µM.
In the case of `O=C(O)c1ccc(-c2cccc(F)c2)cc1`, binding in experiment [1] was characterised by a dissociation constant (Kd) of 1600 µM.
The same measure, in the same setting: the result for `COc1ccc(-c2ccc(C(=O)O)cc2)cc1` reads 8800 µM.
The same measure, in the same setting: under `O=C(O)c1ccc(-c2cccc(C(F)(F)F)c2)cc1` stands 320 µM.
In turn, `O=C(O)c1ccc(-c2ccc(Cl)cc2Cl)cc1` yielded a Kd in experiment [1] of 3500 µM. Against the preceding molecule, the Kd is about 11-fold higher.
Same read-out and setting: the result for `O=C(O)c1ccc(-c2cccc(Cl)c2)cc1` reads 1200 µM.
In the experiment with Nucleic Acid, `O=C(O)/C=C/C=C/c1cccc(Oc2cc(Cl)cc(Cl)c2)c1` showed an IC50 of 10 µM.
In turn, `O=C(O)/C=C/C=C/c1ccc(Oc2ccccc2)cc1` returned an IC50 in the experiment on Nucleic Acid of 75 µM. Moreover, in experiment [1], the Kd is 350 µM.
For `O=C(O)CCCc1ccc(Oc2ccccc2)cc1`, in that order: over 1000 µM and 1900 µM.
In experiment [1], `Cc1cccc(-c2ccc(C(=O)O)cc2)c1` yielded a Kd of 1900 µM. In other words, the millimolar range.
With `O=C(O)c1ccc(-c2ccc(Cl)c(Cl)c2)cc1`, the Kd in experiment [1] was found to be 6600 µM.
The same measure, in the same setting: under `O=C(O)CCCCc1ccc(Oc2ccccc2)cc1` stands 850 µM; under `O=C(O)c1ccc(-c2ccc(C(F)(F)F)cc2)cc1`, 1500 µM.
Still for that read-out and setting: under `O=C(O)c1ccc(-c2ccc(Oc3ccccc3)cc2)cc1` stands 2100 µM.
On the same count and under the same terms, the result for `O=C(O)c1ccc(-c2ccc(O)cc2)cc1` reads over 10000 µM; that for `Nc1cccc(-c2ccc(C(=O)O)cc2)c1`, over 10000 µM.
As to `O=C(O)c1ccc(-c2cccc([N+](=O)[O-])c2)cc1`, in experiment [1], binding was characterised by a dissociation constant (Kd) of 8900 µM. This lies in the millimolar range.
Turning to `O=C(O)CCc1ccc(Oc2ccccc2)cc1`, the Kd in experiment [1] worked out at 2300 µM.
Still for that read-out and setting: under `Cc1ccccc1-c1ccc(C(=O)O)cc1` stands 2700 µM.
Turning to `O=C(O)c1ccc(-c2ccccc2)cc1`, in the experiment on Nucleic Acid, the IC50 was over 1000 µM.
In the case of `CC(C)(C)c1ccc(-c2ccc(C(=O)O)cc2)cc1`, in experiment [1], the Kd is over 10000 µM.
